Experiments:
L1210 = test: Compound was evaluated for the clonogenic assay with murine leukemia L1210 cells; type: functional; conditions: Mus musculus, read-out: ID50 (the source's name)
ATH-8 cell line [1] = test: Compound was evaluated for the inhibition of replication and cytopathic effect of HIV-1 in ATH8 cells; type: functional, cell-based, Homo sapiens
Method in brief: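 ATH8 (CD4+) cells, 2 × 10⁵, were exposed to HIV-1 LAI (500 TCID50) for 45 min and then cultured with compound. Total viable cells were counted on day 7. Percent protection was calculated as viable cells (infected plus drug minus infected alone) divided by (uninfected minus infected alone) × 100. Cytotoxicity was 100 × (1 − viable cells with drug / viable cells alone).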

ATH-8 cell line [2] = test: Compound was evaluated for the cytotoxicity in ATH8 cells; conditions: Homo sapiens
[3] = Kinetic hydrolysis catalyzed by pig liver esterase at pH 7.4 and 37 degree C; type: ADME, Sus scrofa
Method in brief: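 Substrate at 2.2 × 10⁻³ M in 0.02 M Na₂HPO₄, pH 7.4, with pig liver esterase (200 units per 1 mL), stirred at 37 °C. Aliquots were taken at set times and analysed by reverse-phase C18 HPLC (water–CH₃CN gradient) to follow loss of substrate and give the half-life.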

[4] = Kinetic hydrolysis catalyzed by pig liver esterase at pH 1.2; type: ADME, Sus scrofa
[5] = Kinetic hydrolysis catalyzed by pig liver esterase at pH 9.8; type: ADME, Sus scrofa
L1210 (Mus musculus) = test: Compound was evaluated for the inhibitory activity in a clonogenic assay with murine leukemia L1210 cells

Row | SMILES | IC50 (L1210) | EC50 (ATH-8 cell line [1]; Homo sapiens, ATH-8) | IC50 (ATH-8 cell line [2]) | EC50 (ATH-8 cell line [1]; ath-8) | half-life [3] | half-life [4] | half-life [5] | ID50 (L1210 (Mus musculus))
1 | Nc1ncnc2c1ncn2C=C=CCO | 150000 nM | 14000 nM | 3000 nM |  |  |  |  | 
2 | COC(=O)C(C)NP(=O)(OCC=C=Cn1cnc2c(N)ncnc21)Oc1ccccc1 (stereo in doubt; 4a) |  |  |  | 210 nM |  |  |  | 
3 | COC(=O)C(C)NP(=O)(OCC=C=Cn1cnc2c(N)ncnc21)Oc1ccccc1 (stereo in doubt; 2a) |  |  |  | 880 nM | 8.5 h | 24.4 h | 2.52 h | > 300000 nM
